In the library only some 3% were active in any assay of this set; here they are far more common.
SENP8 block-1 – inhibitors of human SENP8 protease | 360,000 tested, 0.64% active | inhibition, % at 20 µM | Q96LD8 | AID 602440 | recombinant SENP8, Nedd8 substrate fluorescence; in the data active = inhibition mostly above about 40%, no sharp cut-off; inactive = mostly below about 27%
SENP7 inh – blocks the human protease SENP7. Q9BQF6. inhibition, % at 5 µM. recombinant SENP7, Z-RLRGG-aminoluciferin luminescence, 40 min. 330,000 tested, 1.5% active;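 active = inhibition above about 50% at the single test dose, limit read from the data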
SENP6 inh – blocks the human protease SENP6. Recombinant SENP6 catalytic domain, aminoluciferin luminescence. inhibition, % at 10 µM. 330,000 tested, 1.8% active. AID 2599;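 active = inhibition above about 50% at the single tested dose, limit read from the data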
Target sequence (Q9GZR1 628-1112 limits assumed): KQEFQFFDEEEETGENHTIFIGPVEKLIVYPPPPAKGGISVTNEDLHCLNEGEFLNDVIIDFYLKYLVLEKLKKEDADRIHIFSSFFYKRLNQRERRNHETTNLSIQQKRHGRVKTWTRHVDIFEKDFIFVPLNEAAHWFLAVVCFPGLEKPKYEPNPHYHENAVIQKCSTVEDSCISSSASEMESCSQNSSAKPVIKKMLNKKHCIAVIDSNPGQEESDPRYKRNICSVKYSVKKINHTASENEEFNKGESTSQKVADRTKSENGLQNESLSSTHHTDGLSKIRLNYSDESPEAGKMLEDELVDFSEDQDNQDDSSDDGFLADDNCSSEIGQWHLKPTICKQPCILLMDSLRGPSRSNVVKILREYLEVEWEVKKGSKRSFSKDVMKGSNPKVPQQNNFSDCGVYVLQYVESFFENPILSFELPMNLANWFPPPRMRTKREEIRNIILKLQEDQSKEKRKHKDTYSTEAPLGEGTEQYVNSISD
UBC13 inh – human UBC13 polyubiquitination inhibition. P61088. UBC13 polyubiquitin chain formation, TR-FRET. inhibition, % at 20 µM. 330,000 tested, 0.47% active; in the data active = inhibition above about 45%, passing the limit was not always enough
Target sequence (P61088 whole entry, looked up): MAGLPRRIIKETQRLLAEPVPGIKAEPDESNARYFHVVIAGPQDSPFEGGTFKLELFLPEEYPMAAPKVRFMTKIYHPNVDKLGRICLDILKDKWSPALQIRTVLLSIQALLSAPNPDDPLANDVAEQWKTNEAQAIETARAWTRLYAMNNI
SENP8 block-2 – blocks the human protease SENP8 | purified SENP8, Z-RLRGG-aminoluciferin cleavage, luminescence | AID 2540 | Q96LD8 | 330,000 tested, 1.2% active | inhibition, % at 10 µM; in the data active = inhibition above about 50%
Apaf-1 inh – human Apaf-1 inhibition. reconstituted apoptosome caspase-3 activity, DEVD-Rh110 fluorescence. 330,000 tested, 0.71% active. AID 489030. inhibition, % at 20 µM. O14727; active = inhibition of at least 40% at 20 µM
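System: reconstituted apoptosome with Apaf-1, cytochrome c, caspase-9, procaspase-3, dATP; Signal: Rh110 fluorescence intensity; Schedule: 30 min compound preincubation, 50 min activation, room temperature; Reagent: cytochrome c trigger plus (Z-DEVD)2-Rh110 caspase-3 substrate.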
SENP8 confirm – human SENP8 inhibition, confirmed; inhibition, % at 12.5 µM; shares compounds with SENP7 inh; 6,200 tested, 40% active; Recombinant SENP8, Z-RLRGG-aminoluciferin luminescence, 60 min;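 active = mean inhibition across replicates above about 50%, limit read from the data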
SENP6 confirm – confirmation of human SENP6 protease inhibitors; recombinant SENP6, Z-RLRGG-aminoluciferin luminescence; shares compounds with SENP7 inh; 6,200 tested, 58% active; inhibition, % at 12.5 µM
SENP7 confirm – confirmation of human SENP7 protease inhibitors; shares compounds with SENP7 inh; 6,200 tested, 69% active; inhibition, % at 12.5 µM; recombinant SENP7, Z-RLRGG-aminoluciferin luminescence, 40 min
Casp3 SENP sel – selectivity test for SENP inhibitors: human caspase-3 inhibition | purified caspase-3, Z-DEVD-aminoluciferin luminescence, 60 min | 6,200 tested, 60% active | shares compounds with SENP7 inh | inhibition, % at 12.5 µM;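 active = mean inhibition above about 50%, limit read from the data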
SENP luc ctr – counter-screen for SENP inhibitors: luminescence interference | shares compounds with SENP7 inh | 6,200 tested, 39% active | Pre-incubated SENP8/Z-RLRGG-aminoluciferin, luciferase luminescence interference | inhibition, % at 12.5 µM;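 active = mean inhibition above about 50% when retested at one dose, limit read from the data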
Hits are given with their value; – = inactive; · = not tested or not shown.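 The calls were made as follows, unless noted: active = mean inhibition above about 50% in the one-dose retest (limit read from the data); inactive = the rest.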

SMILES	SENP8 block-1	SENP7 inh	SENP6 inh	UBC13 inh	SENP8 block-2	Apaf-1 inh	SENP8 confirm	SENP6 confirm	SENP7 confirm	Casp3 SENP sel	SENP luc ctr
COc1ccc(S(=O)(=O)n2ccnc2C)c(C)c1C	–	–	–	–	–	–	·	·	·	·	·
CCOC(=O)c1sc2nc[nH]c(=O)c2c1C	–	–	–	–	–	–	·	·	·	·	·
COC(=O)C1=C(NC(=O)c2ccccc2[N+](=O)[O-])CCS1	–	–	–	–	–	–	·	·	·	·	·
Clc1nnc(N/N=C/c2ccccc2)c2ccccc12	–	90.0	94.4	–	73.6	–	–	–	65.4	–	–
O=S(=O)(O)c1ccc(N=Nc2ccccc2)cc1	–	51	67	–	52	–	–	–	71	76	53
CC(=O)Nc1ccc(-c2cc(N)n(-c3ccccc3)n2)cc1	–	57.9	55.5	–	–	–	–	–	77.8	79.8	62.1
Nc1c(-c2n[nH]c(=S)n2-c2ccc(Cl)cc2Cl)cnn1-c1ccccc1	–	–	–	–	–	–	·	·	·	·	·
COc1ccc(/C=N/N2CCN(c3ccccc3OC)CC2)cc1Br	–	–	59.4	–	–	–	–	–	76.2	–	–
CCCCCCC1CC(=O)NC(=O)N1 (centres undefined)	–	–	–	–	–	–	·	·	·	·	·
CC(=O)c1ccc(NC(=O)COC(=O)c2ccccc2N=Nc2ccc(N(C)C)cc2)cc1	–	–	–	–	–	–	·	·	·	·	·
Cc1cc(C(=O)Nc2ccccc2)oc1C	–	–	64	–	–	–	58	55	87	83	61
COc1cccc(/C=C/C(=O)Nc2ccc3c(c2)OCCO3)c1OC	–	76.0	–	–	61.9	–	78.8	77.2	91.2	71.1	78.9
O=C(Nc1ccccc1C(=O)O)c1cccc(C(=O)Nc2ccccc2C(=O)O)c1	–	–	80	–	71	–	87	86	98	88	70
N/C(=N\OC(=O)COc1ccc2ccccc2c1Br)c1ccncc1	·	–	–	–	–	–	·	·	·	·	·
CC(=O)c1ccc(NC(=O)c2cc3ccccc3o2)cc1	–	–	–	–	–	–	·	·	·	·	·
COCCNC(=O)c1cccc(OC2CCN(Cc3ccccc3C)CC2)c1	–	–	–	–	–	–	·	·	·	·	·
O=C(Nc1ccc2c(c1)OCCO2)c1ccc(Cl)cc1	–	73	81	–	59	–	–	75	92	76	–
O=C1Cc2ccccc2N1c1c(Cl)cccc1Cl	–	–	–	–	–	–	·	·	·	·	·
COc1cc(SC)ccc1C(=O)Nc1cccc(C2OCCCO2)c1	–	–	–	–	–	–	·	·	·	·	·
O=C(Nc1ccccc1)Nc1ccc2c(c1)CCC2	–	80	84	–	62	–	–	57	91	60	81
Cc1cc(C)c2c(N)c(C(=O)Nc3ncc(C)s3)sc2n1	–	–	87	–	72	–	–	86	99	92	–
CSc1ccccc1C(=O)Nc1ccc2c(c1)OCO2	–	–	–	–	–	–	·	·	·	·	·
O=C(Nc1ccc2c(c1)CCC2)c1cccs1	–	78	–	–	62	–	83	87	96	83	83
CN(CCOC(=O)/C=C/c1ccco1)Cc1ccccc1	–	–	–	–	–	–	·	·	·	·	·
O=[N+]([O-])c1ccccc1/C=C/c1ccc2ccccc2n1	–	82	88	–	85	–	94	93	100	79	–
SMILES	SENP8 block-1	SENP7 inh	SENP6 inh	UBC13 inh	SENP8 block-2	Apaf-1 inh	SENP8 confirm	SENP6 confirm	SENP7 confirm	Casp3 SENP sel	SENP luc ctr
COc1ccc(C2SCCN2S(=O)(=O)c2ccc(F)cc2)cc1OC (centres undefined)	–	–	–	–	–	–	·	·	·	·	·
CSc1nc2ccc(NC(=O)c3cc4ccccc4o3)cc2s1	–	93	–	–	69	–	–	60	84	–	–
O=c1[nH]cc(S(=O)(=O)N2CCOCC2)c(=O)[nH]1	–	–	–	–	–	–	·	·	·	·	·
O=C(O)c1ccc(/C=N/N2CCN(c3ccccc3)CC2)cc1	–	72.5	61.6	–	61.7	–	–	–	–	–	–
CCCc1ccc2oc(C(=O)N(Cc3nccn3C)C(C)C)c(C)c2c1	–	–	–	–	–	–	·	·	·	·	·
O=C(c1cccc([N+](=O)[O-])c1)c1cc2ccccc2o1	–	–	–	–	–	–	·	·	·	·	·
Nc1nc(-c2cc(-c3ccccc3)no2)cs1	–	96.0	96.4	–	94.6	–	96.6	97.3	102.0	95.0	83.3
O=C1CC(c2nc3ccccc3[nH]2)CN1c1ccccc1 (centres undefined)	–	–	–	–	–	–	·	·	·	·	·
O=C(CNc1cccc2ccccc12)N/N=C/c1ccc(C(=O)O)cc1	–	–	71	–	58	–	–	–	–	–	–
Cc1ccc(NC(=O)COC(=O)c2ccc3ncsc3c2)c(C)c1	–	·	·	·	·	·	·	·	·	·	·
O=C1C(N2CCOCC2)=Cc2cccc3cccc1c23	–	·	·	·	·	·	·	·	·	·	·
O=C1c2ccccc2C(=O)C12OC2c1cccc2ccccc12 (centres undefined)	93	–	87	–	53	94	72	88	78	–	–
Cc1ccc(NC(=O)Nc2ccc3c(c2)CCC3)cc1	–	–	–	–	–	–	·	·	·	·	·
CCN(CC)S(=O)(=O)c1ccc2[nH]c(=O)cc(C(=O)Nc3cccc(C(C)=O)c3)c2c1	–	–	–	–	–	–	·	·	·	·	·
O=C(Nc1cccc2ncccc12)c1cccc(Br)c1	–	–	–	–	–	–	·	·	·	·	·
COc1ccc2c(c1)CC/C2=N\OC(=O)c1ccccc1C	–	79.8	78.7	–	72.8	–	–	82.0	82.9	71.6	–
N#Cc1ccc(C(=O)Nc2nc3ccccc3[nH]2)cc1	–	73	69	–	50	–	–	–	71	68	–
Cc1noc(C)c1C(=O)OCC(=O)Nc1c(F)cccc1F	–	–	–	–	–	–	·	·	·	·	·
CC(C)(C)Nc1nc2cc([N+](=O)[O-])ccc2o1	–	–	–	–	–	–	·	·	·	·	·
COc1ccc(C2(C(=O)Nc3ccc(C)cc3)CCOCC2)cc1	–	–	–	–	–	–	·	·	·	·	·

Screening data: PubChem BioAssay, Sanford-Burnham Center for Chemical Genomics
